Reference: ChEMBL document CHEMBL1139087, “Structure-activity relationships of 3-aminoquinazolinediones, a new class of bacterial type-2 topoisomerase (DNA gyrase and topo IV) inhibitors” (Bioorg Med Chem Lett, 2007)
Values after ≈ are worked out from the molar mass of the structure shown.

Legend:
Streptococcus pyogenes = assay: Antibacterial activity against Streptococcus pyogenes C-203 SP1-1; format: functional
In short: (§1)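 MIC (μg/mL) by standard broth microtitration dilution following NCCLS M7-A5 for aerobically growing bacteria. Panel: Gram-negative E. coli MC4100 (wild-type) and E. coli Tol C (membrane efflux-pump deficient); Gram-positive Enterococcus faecalis, Staphylococcus aureus and Streptococcus pyogenes.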

Escherichia coli [1] = assay: Antibacterial activity against Escherichia coli MC4100 EC2026; format: functional; in short: as §1
[2] = Inhibition of Escherichia coli H560 DNA gyrase assessed as DNA cleavage
Enterococcus faecalis = assay: Antibacterial activity against Enterococcus faecalis MGH-2 EF1-1; format: functional; in short: as §1
Escherichia coli [3] = assay: Antibacterial activity against membrane efflux-pump deficient Escherichia coli Tol C EC2549; format: functional; in short: as §1
Staphylococcus aureus = assay: Antibacterial activity against Staphylococcus aureus UC-76 SA-1; format: functional; in short: as §1

| Compound | MIC (Streptococcus pyogenes) | MIC (Escherichia coli [1]) | IC50 [2] | MIC (Enterococcus faecalis) | MIC (Escherichia coli [3]) | MIC (Staphylococcus aureus) |
| --- | --- | --- | --- | --- | --- | --- |
| CC(=O)Nn1c(=O)c2cc(F)c(N3CCC(N)C3)c(Cl)c2n(C2CC2)c1=O (stereo not given) | > 64 µg/mL | 64 µg/mL (≈ 162 µM) | 10 µM | > 64 µg/mL | 2 µg/mL (≈ 5.05 µM) | > 64 µg/mL |
| CC(C)n1c(=O)n(N)c(=O)c2cc(F)c(N3CCC(N)C3)c(Cl)c21 (stereo not given) | > 64 µg/mL | > 64 µg/mL | 98 µM | > 64 µg/mL | > 64 µg/mL | > 64 µg/mL |
| N[C@H]1CCN(c2cc3c(cc2F)c(=O)n(N)c(=O)n3CC2CC2)C1 | > 64 µg/mL | > 64 µg/mL | 20 µM | > 64 µg/mL | 8 µg/mL (≈ 24 µM) | > 64 µg/mL |
| NC1CCN(c2cc(F)c3c(=O)n(N)c(=O)n(C4CC4)c3c2F)C1 (stereo not given) | > 64 µg/mL | 32 µg/mL (≈ 94.9 µM) | 17 µM | > 64 µg/mL | 4 µg/mL (≈ 11.9 µM) | > 64 µg/mL |
| Nc1c(F)c(N2CCC(N)C2)c(F)c2c1c(=O)n(N)c(=O)n2C1CC1 (stereo not given) | 32 µg/mL (≈ 90.8 µM) | 8 µg/mL (≈ 22.7 µM) | 21 µM | 64 µg/mL (≈ 182 µM) | 1 µg/mL (≈ 2.84 µM) | 32 µg/mL (≈ 90.8 µM) |
| CN[C@H]1CCN(c2c(F)cc3c(=O)n(NC)c(=O)n(C4CC4)c3c2Cl)C1 | > 64 µg/mL | > 64 µg/mL | – | > 64 µg/mL | 8 µg/mL (≈ 21 µM) | > 64 µg/mL |
| NC1CCN(c2c(F)cc3c(=O)n(N)c(=O)n(-c4ccc(F)cc4F)c3c2Cl)C1 (stereo not given) | > 64 µg/mL | > 64 µg/mL | > 100 µM | > 64 µg/mL | 64 µg/mL (≈ 150 µM) | > 64 µg/mL |
| N[C@H]1CCN(c2cc3c(cc2F)c(=O)n(N)c(=O)n3C2CC2)C1 | 16 µg/mL (≈ 50.1 µM) | 8 µg/mL (≈ 25.1 µM) | 1.6 µM | 32 µg/mL (≈ 100 µM) | 1 µg/mL (≈ 3.13 µM) | 64 µg/mL (≈ 200 µM) |
| NC1CCN(c2c(F)cc3c(=O)n(N)c(=O)n(C4CCC4)c3c2Cl)C1 (stereo not given) | > 64 µg/mL | 16 µg/mL (≈ 43.5 µM) | 23 µM | > 64 µg/mL | 2 µg/mL (≈ 5.44 µM) | > 64 µg/mL |
| CCOc1c(N2CCC(N)C2)c(F)cc2c(=O)n(N)c(=O)n(C3CC3)c12 (stereo not given) | 64 µg/mL (≈ 176 µM) | 32 µg/mL (≈ 88.1 µM) | 11 µM | > 64 µg/mL | 4 µg/mL (≈ 11 µM) | > 64 µg/mL |
| CCn1c(=O)n(N)c(=O)c2cc(F)c(N3CC[C@H](N)C3)cc21 | > 64 µg/mL | 64 µg/mL (≈ 208 µM) | 35 µM | > 64 µg/mL | 16 µg/mL (≈ 52.1 µM) | > 64 µg/mL |
| O=C(O)c1cn(C2CC2)c2cc(N3CCNCC3)c(F)cc2c1=O [CIPROFLOXACIN] | 2 µg/mL (≈ 6.04 µM) | – | – | 0.4 µg/mL (≈ 1.21 µM) | – | 4 µg/mL (≈ 12.1 µM) |

The next lines start with the values.

| MIC (Streptococcus pyogenes) | MIC (Escherichia coli [1]) | IC50 [2] | MIC (Enterococcus faecalis) | MIC (Escherichia coli [3]) | MIC (Staphylococcus aureus) | Compound |
| --- | --- | --- | --- | --- | --- | --- |
| 4 µg/mL (≈ 11.9 µM) | 2 µg/mL (≈ 5.93 µM) | 1.3 µM | 8 µg/mL (≈ 23.7 µM) | 0.25 µg/mL (≈ 0.741 µM) | 8 µg/mL (≈ 23.7 µM) | NC1CCN(c2c(F)cc3c(=O)n(N)c(=O)n(C4CC4)c3c2F)C1 (stereo not given) |
| 4 µg/mL (≈ 11.4 µM) | 4 µg/mL (≈ 11.4 µM) | 4.3 µM | 8 µg/mL (≈ 22.9 µM) | 0.5 µg/mL (≈ 1.43 µM) | 8 µg/mL (≈ 22.9 µM) | COc1c(N2CCC(N)C2)c(F)cc2c(=O)n(N)c(=O)n(C3CC3)c12 (stereo not given) |
| 16 µg/mL (≈ 45 µM) | 2 µg/mL (≈ 5.63 µM) | 3 µM | 32 µg/mL (≈ 90.1 µM) | 0.5 µg/mL (≈ 1.41 µM) | 16 µg/mL (≈ 45 µM) | NC1CCN(c2c(F)c(F)c3c(=O)n(N)c(=O)n(C4CC4)c3c2F)C1 (stereo not given) |
| 0.5 µg/mL (≈ 1.5 µM) | 1 µg/mL (≈ 3 µM) | 0.1 µM | 2 µg/mL (≈ 6 µM) | 0.06 µg/mL (≈ 0.18 µM) | 4 µg/mL (≈ 12 µM) | Cc1c(N2CCC(N)C2)c(F)cc2c(=O)n(N)c(=O)n(C3CC3)c12 (stereo not given) |
| 8 µg/mL (≈ 21.8 µM) | 4 µg/mL (≈ 10.9 µM) | 6.1 µM | 16 µg/mL (≈ 43.5 µM) | 0.5 µg/mL (≈ 1.36 µM) | 16 µg/mL (≈ 43.5 µM) | CN[C@H]1CCN(c2c(F)cc3c(=O)n(N)c(=O)n(C4CC4)c3c2Cl)C1 |
| 2 µg/mL (≈ 5.2 µM) | 16 µg/mL (≈ 41.6 µM) | 1.2 µM | 4 µg/mL (≈ 10.4 µM) | 0.5 µg/mL (≈ 1.3 µM) | 4 µg/mL (≈ 10.4 µM) | NCC1CCN(c2c(Cl)cc3c(=O)n(N)c(=O)n(C4CC4)c3c2Cl)C1 (stereo not given) |
| 2 µg/mL (≈ 5.65 µM) | 0.5 µg/mL (≈ 1.41 µM) | 0.4 µM | 4 µg/mL (≈ 11.3 µM) | 0.13 µg/mL (≈ 0.367 µM) | 2 µg/mL (≈ 5.65 µM) | N[C@H]1CCN(c2c(F)cc3c(=O)n(N)c(=O)n(C4CC4)c3c2Cl)C1 |
| 0.13 µg/mL (≈ 0.353 µM) | 4 µg/mL (≈ 10.9 µM) | 0.3 µM | 0.25 µg/mL (≈ 0.68 µM) | 0.25 µg/mL (≈ 0.68 µM) | 0.5 µg/mL (≈ 1.36 µM) | NCC1CCN(c2c(F)cc3c(=O)n(N)c(=O)n(C4CC4)c3c2Cl)C1 (stereo not given) |
| 0.25 µg/mL (≈ 0.608 µM) | 64 µg/mL (≈ 156 µM) | 8.2 µM | 1 µg/mL (≈ 2.43 µM) | 1 µg/mL (≈ 2.43 µM) | 1 µg/mL (≈ 2.43 µM) | Cc1c(N2CC[C@@H]([C@H](C)N)C2)c(F)c(C(F)F)c2c(=O)n(N)c(=O)n(C3CC3)c12 |
| 0.015 µg/mL (≈ 0.0415 µM) | 1 µg/mL (≈ 2.77 µM) | 0.2 µM | 0.06 µg/mL (≈ 0.166 µM) | 0.03 µg/mL (≈ 0.083 µM) | 0.06 µg/mL (≈ 0.166 µM) | Cc1c(N2CC[C@@H]([C@H](C)N)C2)c(F)cc2c(=O)n(N)c(=O)n(C3CC3)c12 |
| 0.03 µg/mL (≈ 0.0799 µM) | 2 µg/mL (≈ 5.33 µM) | 0.24 µM | 0.06 µg/mL (≈ 0.16 µM) | 0.03 µg/mL (≈ 0.0799 µM) | 0.06 µg/mL (≈ 0.16 µM) | Cc1c(F)c(N2CC[C@@H]([C@H](C)N)C2)c(C)c2c1c(=O)n(N)c(=O)n2C1CC1 |
| 4 µg/mL (≈ 10.3 µM) | 8 µg/mL (≈ 20.7 µM) | 5.2 µM | 32 µg/mL (≈ 82.6 µM) | 0.25 µg/mL (≈ 0.645 µM) | 32 µg/mL (≈ 82.6 µM) | N[C@H]1CCN(c2c(F)cc3c(=O)n(N)c(=O)n(C4CC4)c3c2C(F)(F)F)C1 |
